From PMC3355950 (The Journal of Neuroscience, 2012)
Values belong to the compound of their own block, whether it stands above or below them.

Key:
[1] = target: GluN1/GluN2A (Rattus norvegicus, UniProt P35439+Q00959); experiment: Whole-cell voltage-clamp recordings, HEK293 cells, rapid solution exchange; assay type: cell-based; settings: 50 μM glutamate
In short: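 HEK293 cells were plated on poly-D-lysine coverslips about 48 h ahead and calcium-phosphate cotransfected with GluN1, GluN2A and GFP (1:1:1). 200 μM D,L-APV and 200 μM 7-chlorokynurenic acid were added after transfection. Whole-cell recording was done about 24 h later at −60 mV and 23°C on lifted cells with piezo-driven theta-glass exchange.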

[2] = system: GluN2B-containing NMDA receptors; settings: ref Williams, 1993; cited from earlier work
[3] = brief application (10 ms) of 1000 μM glycine, antagonist 0.3 μM

GluN1/GluN2A, sequence (Q00959 23-1464, other chains not shown): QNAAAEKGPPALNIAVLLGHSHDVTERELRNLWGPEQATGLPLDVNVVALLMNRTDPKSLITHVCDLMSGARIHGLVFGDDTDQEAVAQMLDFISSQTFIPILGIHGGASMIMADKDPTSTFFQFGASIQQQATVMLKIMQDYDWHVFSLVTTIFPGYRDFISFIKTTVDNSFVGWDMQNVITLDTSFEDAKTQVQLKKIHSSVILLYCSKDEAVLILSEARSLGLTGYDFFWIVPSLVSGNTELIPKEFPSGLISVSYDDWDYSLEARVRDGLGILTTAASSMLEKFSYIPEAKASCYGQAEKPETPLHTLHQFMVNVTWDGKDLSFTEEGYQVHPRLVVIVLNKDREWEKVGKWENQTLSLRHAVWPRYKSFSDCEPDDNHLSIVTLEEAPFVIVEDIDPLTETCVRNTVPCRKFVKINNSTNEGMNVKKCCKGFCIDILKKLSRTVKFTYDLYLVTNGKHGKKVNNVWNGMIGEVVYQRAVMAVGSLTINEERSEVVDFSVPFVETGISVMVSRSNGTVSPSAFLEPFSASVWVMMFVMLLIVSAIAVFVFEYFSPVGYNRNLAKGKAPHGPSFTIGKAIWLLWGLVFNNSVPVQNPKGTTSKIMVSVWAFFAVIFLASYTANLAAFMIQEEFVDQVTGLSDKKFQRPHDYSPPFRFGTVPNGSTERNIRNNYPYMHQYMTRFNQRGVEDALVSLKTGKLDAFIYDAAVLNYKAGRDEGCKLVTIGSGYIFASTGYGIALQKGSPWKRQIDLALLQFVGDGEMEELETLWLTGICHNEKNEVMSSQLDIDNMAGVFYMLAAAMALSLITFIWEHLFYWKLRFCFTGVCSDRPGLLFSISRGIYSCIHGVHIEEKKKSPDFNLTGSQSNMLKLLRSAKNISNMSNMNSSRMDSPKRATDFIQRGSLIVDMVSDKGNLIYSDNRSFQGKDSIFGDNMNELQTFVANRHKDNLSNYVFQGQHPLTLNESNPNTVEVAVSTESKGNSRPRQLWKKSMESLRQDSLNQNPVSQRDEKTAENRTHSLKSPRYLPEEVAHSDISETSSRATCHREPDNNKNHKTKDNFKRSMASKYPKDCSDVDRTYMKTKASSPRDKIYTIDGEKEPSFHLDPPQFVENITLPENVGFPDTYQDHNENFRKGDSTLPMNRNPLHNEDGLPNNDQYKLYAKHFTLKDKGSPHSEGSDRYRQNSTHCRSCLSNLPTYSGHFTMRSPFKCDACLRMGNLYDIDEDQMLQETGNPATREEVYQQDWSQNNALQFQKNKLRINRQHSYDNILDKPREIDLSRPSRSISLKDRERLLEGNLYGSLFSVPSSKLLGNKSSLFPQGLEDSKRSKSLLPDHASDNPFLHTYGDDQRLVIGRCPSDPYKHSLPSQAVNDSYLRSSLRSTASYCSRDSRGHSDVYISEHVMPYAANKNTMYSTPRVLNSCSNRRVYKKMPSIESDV

% fast [1, 3]: 34 ± 6% | τfast [1, 3]: 46 ± 7 ms | τslow [1, 3]: 158 ± 10 ms | deactivation time constant, mono-exponential fit (τslow) ([1]; long application (5 seconds) of 1000 μM glycine, antagonist 0.3 μM): 128 ± 14 ms
Structure (SMILES): O=C(O)c1cc(O)c2ccc(Cl)cc2n1 [7CKA, 7-chlorokynurenic acid]

Structure (SMILES): O=C(O)c1cc(O)c2c(Cl)cc(Cl)cc2n1 [DCKA, 7,5-dichlorokynurenic acid]
Peak response to a brief glycine application ([1]; 0.3 μM, 1 mM glycine 10 ms): 43 ± 13 % of control | Effect on deactivation time course ([1]; 0.3 μM, brief (10 ms) or long (5 seconds) 1 mM glycine): did not alter the deactivation time course

Structure (SMILES): CC(C(O)c1ccc(O)cc1)N1CCC(Cc2ccccc2)CC1 (stereo not shown) [ifenprodil]
selectivity for GluN2B-containing NMDA receptors [2]: over 500 fold
